How the values were obtained:
[1] = test system: BM HSCs; assay: H2B-GFP label dilution assay; format: in vivo, mouse
In short: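 Adult homozygous H2B-GFP;M2-rtTA mice got 2 mg/ml doxycycline in drinking water for 6 weeks. Two weeks after withdrawal, vehicle or 150 mg/kg test compound was gavaged 12 h before vehicle or 150 mg/kg 5FU. BM was harvested 4 weeks after 5FU, and Lin−c-Kit+Sca-1+CD150+CD48− HSC H2B-GFP dilution was curve-fitted. PI = daughter cells per labelled HSC; log2(PI) = divisions. Mean ± SD, 3–6 mice, 3 experiments.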

[2] = after intraperitoneal injection; cited from earlier work
[3] = test system: murine HSPCs; assay: In vivo G1T28 dose response and pharmacodynamic assay; set-up: species or system mouse
In short: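 Female C57BL/6 mice, 8–10 weeks old, got a single IP dose of 50 or 100 mg/kg test compound. EdU 10 mg/kg IP followed at 0.5 to 168 h, and BM and thymus were harvested 2 h later. Surface-stained cells were live/dead-labelled, fixed in 5% formalin, permeabilised with saponin and click-stained with Alexa Fluor 555 azide. DNA was stained with 2 μg/ml DAPI before flow cytometry. n = 3–6 mice/dose/time point.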

[4] = Human PK study, first-in-human Phase I, single IV infusion; format: in vivo
In short: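 Healthy volunteers got a single IV infusion (6–192 mg/m2), with blood sampled predose and at multiple later times. Plasma was spiked with D3-labelled internal standard and protein-precipitated with acetonitrile, then quantified by validated LC-MS/MS. Calibration was 0.5 to 1,000 ng/mL, weighted (1/x2) linear, LLOQ 0.5 ng/mL. PK parameters were derived by noncompartmental and compartmental methods.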

[5] = Human safety and tolerability assessment, Phase I healthy volunteers; format: in vivo
In short: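 Single-centre, double-blind, randomised, placebo-controlled (3:1) single-dose IV study in healthy adults aged 18–60, BMI 18–32 kg/m2, ≥50 kg. Doses were 6, 12, 24, 48, 96 or 192 mg/m2. Subjects stayed in clinic Day −1 to Day 5 and returned Days 7, 10 and 14. Monitoring covered AEs, clinical laboratory tests, vital signs, 12-lead ECG and physical examination. Toxicity was graded by CTCAE v4.0.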

[6] = test system: human BM HSPCs; assay: Human BM proliferation assay; format: in vivo; settings: 192 mg/m^2, 24 hours after dose
In short: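 Healthy volunteers in the 192 mg/m2 single-IV-dose cohort each gave one bone marrow aspirate: predose (n = 5), 24 h (n = 3) or 32 h (n = 4). Lineages were identified by flow cytometry with CD45, CD34, CD14, CD11b, CD71 and CD61. Cell cycle phase (G0/G1 vs S/G2/M) came from DRAQ5 DNA content.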

[7] = test system: C57BL/6 mice; assay: 5FU survival assay; format: in vivo, mouse; settings: for increase in median survival over controls / median survival: 100 mg/kg IP 12 h before each 5FU; for survival in serial 5FU assay: 10-day intervals
In short: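 Female C57BL/6 mice, 8–10 weeks old, got 150 mg/kg 5FU IP once every 7 or 10 days. Test compound was given IP at 50 or 100 mg/kg at 30 minutes, 12 hours and/or 24 hours before each 5FU dose. Mice were monitored daily.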

[8] = test system: BM progenitors; assay: Single dose 5FU hematologic recovery and methylcellulose colony formation assay; format: in vivo, mouse
[9] = test system: HSCs; assay: Serial 5FU treatment and competitive BM reconstitution assay; format: in vivo, mouse; settings: for long-term reconstitution of PB lineages by donor HSCs, primary transplantation: vs 5FU only
In short: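 Donors were female CD45.1 mice given 4 rounds of PBS or 150 mg/kg 5FU at 3-week intervals; some got 150 mg/kg test compound by gavage (vehicle 50 mM citrate, pH 4.0) 30 min before each 5FU. Eight weeks after the last dose, 500,000 donor BM cells plus 500,000 CD45.2 competitor cells went into C57BL/6 recipients irradiated with 2 × 540 rads. Five donors per group, five recipients each. Lineage chimerism was tracked in PB every 4 weeks for ≥16 weeks.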

[10] = ref not given; cited from earlier work
[11] = Terminal half-lives of SCLC standard of care chemotherapy agents; format: in vivo; settings: 4 half-lives
[12] = test system: RB-expressing human cell lines; settings: vast majority of RB-expressing human cell lines; cited from earlier work
[13] = single agent, 6 weeks after doxycycline removal
[14] = after G1T28 treatment, single IP 50 or 100 mg/kg
[15] = human, plasma, intravenous, 192 mg/m2
[16] = G1T28 12 hours before single 5FU, 4 weeks after 5FU
[17] = 4 rounds of 5FU at 3-week intervals

In the case of `O=c1[nH]cc(F)c(=O)[nH]1` [5FU, 5-fluorouracil, reference compound], the “average number of HSC divisions” value [1, 13] is listed as 5.3 ± 0.5 divisions, the “proliferation index (PI)” value [1, 13] is listed as 41.3 ± 5.4 and the “plasma t1/2” value [2] is listed as 0.167 to 0.333 h.

In the case of `CN1CCN(c2ccc(Nc3ncc4cc5n(c4n3)C3(CCCCC3)CNC5=O)nc2)CC1` [G1T28, trilaciclib], the “duration of reduction in EdU incorporation in HSCs before recovery” value [3, 14] is reported as “up to 36 hours”, the “time of minimum EdU incorporation and S/G2/M cell frequency in HSCs” value [3, 14] is reported as 12 h and the “EdU incorporation (S-phase cells) in all hematopoietic cell types” value ([3]; single IP dose, 12 hours after treatment) is reported as “dose-dependent reduction in EdU incorporation”. For the same molecule, the “end of fast α-phase of elimination” value ([4]; after end of infusion) was “approximately 4 h”, the “end of β-phase of elimination” value ([4]; after end of infusion) was “approximately 36 h” and the half-life ([4]; human, plasma, intravenous) was 5.32 to 9.28 h. For the same molecule, the Cmax [4, 15] was 1700 ng/mL, the half-life [4, 15] was 12.9 to 14.7 h and the Tmax ([4]; human, plasma, iv) was 0.25 to 0.47 h. For the same molecule, the “contribution of the terminal phase to the effective half-life” value ([4]; in vivo) was 15-20%, the “clinical laboratory testing, vital signs, ECG, physical examination, body weight” value ([5]; all treatment groups) was “no clinically relevant changes” and the “most frequently reported TEAEs” value ([5]; single IV infusion) was “headache and nausea”. For the same molecule, the “severe or life-threatening TEAEs” value ([5]; single IV infusion) was “No TEAEs of severe or life-threatening intensity were reported”, the tolerability ([5]; single IV infusion, all test doses) was “well tolerated” and the “peripheral blood cell counts” value ([5]; single dose, up to 14 days after infusion) was “did not significantly alter”. For the same molecule, the “reduction in S/G2/M cell frequency of total BM cells” value [6] was 45%, the “increase in median survival over controls” value ([7]; 5FU at 7-day intervals) was 55% and the median survival ([7]; 5FU at 7-day intervals) was 28 days. For the same molecule, the “increase in median survival over controls” value ([7]; 5FU at 10-day intervals) was 125%, the median survival ([7]; 5FU at 10-day intervals) was 63 days and the survival protection ([7]; 10-day assay, G1T28 30 minutes before each 5FU) was “Marked protection”. The “survival protection over treatment at −30 min alone” value ([7]; 10-day assay, G1T28 given twice, −24 h and −30 min) was “no additional protection”, the “average number of HSC divisions” value [1, 16] was 4.6 ± 0.4 divisions and the “proliferation index (PI)” value [1, 16] was 25.2 ± 4.7. For the same molecule, the “average number of HSC divisions” value [1, 13] was 2.4 ± 1.0 divisions, the “proliferation index (PI)” value [1, 13] was 6.2 ± 2.6 and the colony-forming cells surviving ([8]; 1 and 2 days after 5FU treatment) was “increased the number of colony-forming cells”. For the same molecule, the PB count recovery ([8]; G1T28 30 minutes before single 5FU) was “significantly accelerated the PB count recovery”, the “long-term reconstitution of PB lineages by donor HSCs, primary transplantation” value [9, 17] was “enhanced reconstitution of all lineages” and the “reconstitution in secondary recipients” value ([9]; secondary transplantation 32 weeks after initial transplantation) was “significantly greater overall reconstitution”.

In the case of `N.N.O=C([O-])C1(C(=O)[O-])CCC1.[Pt+2]` [carboplatin], the terminal half-life [10] is listed as 6 h.

In the case of `COc1cc([C@@H]2c3cc4c(cc3[C@@H](O[C@@H]3O[C@@H]5CO[C@@H](C)O[C@H]5[C@H](O)[C@H]3O)[C@H]3COC(=O)[C@H]23)OCO4)cc(OC)c1O` [etoposide], the “fraction cleared during a 32-hour G1 arrest” value [11] is given as “approximately 94%” and the terminal half-life [10] is given as 7.5 h.

In the case of `CC(=O)c1c(C)c2cnc(Nc3ccc(N4CCNCC4)cn3)nc2n(C2CCCC2)c1=O` [palbociclib, reference compound], the “survival in serial 5FU assay” value [7] is listed as “survival benefit” and the EC50 [12] is listed as > 2 µM.

For `CN(C)C(=O)c1cc2cnc(Nc3ccc(N4CCNCC4)cn3)nc2n1C1CCCC1` [ribociclib, reference compound], the “survival in serial 5FU assay” value [7] was “survival benefit”.

B1: pegfilgrastim (protein, chains of the INN, looked up)
chain: TPLGPASSLPQSFLLKCLEQVRKIQGDGAALQEKLCATYKLCHPEELVLLGHSLGIPWAPLSSCPSQALQLAGCLSQLHSGLFLYQGLLQALEGISPELGPTLDTLQLDVADFATTIWQQMEELGMAPALQPTQGAMPAFASAFQRRAGGVLVASHLQSFLEVSYRVLRHLAQP
modifications: PEG
For B1, the “survival in serial 5FU assay” value [7] was “survival benefit”, the “long-term HSC function, combined use of pegfilgrastim with G1T28” value [9, 17] was “abolished the HSC protective effect of G1T28” and the “long-term reconstitution of PB lineages by donor HSCs, primary transplantation” value [9, 17] was “did not benefit long-term HSC function”.

Source: publication PMC5774632 (Science translational medicine, 2017)
